Source: PubChem BioAssay
A selection: hits, their analogues and other compounds. The true share with any hit is near 6.3%.
E coli WT exp: growth inhibitors of wild-type E. coli, primary screen, strain BW25113, expanded library, OD600. OD600 absorbance. growth inhibition, % at 100 µM. hit rate 0.15% among 98,000. AID 710, 2007;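 active means growth inhibition above about 50% at one test dose, limit read from the data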;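 further: growth measured after 20 h incubation at 37 °C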
PostGolgi yeast: phenotypic screen on post-Golgi transport, primary screen; post-Golgi transport phenotypic cell assay; inhibition, % at 10 µM; hit rate 0.9% among 98,000; AID 739, 2007;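 further: yeast cells grown in 1536-well plates; yeast grown about 18 h at 30C before absorbance read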
Ecoli tolC: growth inhibitors of E. coli tolC mutant, primary screen, strain BW25113 ΔtolC::kan, 384-well. OD615. growth inhibition, % at 10 µM (by protocol). hit rate 2.2% among 65,000. AID 573, 2007;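 active means growth inhibition at or above a cutoff equal to the mean over every tested compound plus 3 SD, cut at about 60% in these data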;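 further: growth measured after 20 h incubation at 37 °C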
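System: E. coli ΔtolC::kan strain BW25113; Buffer or medium: LB broth supplemented with 50 µg/mL kanamycin; Compound: 10 µM final, single dose; Incubation: bacterial growth with compound for 20 h at 37 °C; Signal: A615 absorbance measurement; Evaluation: growth inhibition in percent.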
PostGolgi ctrl: growth inhibition of yeast control strain, primary screen, counter-screen for post-Golgi transport modulator project | efflux-deficient yeast background strain, growth absorbance A615, 16 h | inhibition, % at 10 µM | hit rate 5% among 98,000
* hit, by the source's call; . = not tested or not shown. Unless noted, no stated cut-off is given here; in the data, active means inhibition above about 30%; inactive means the rest.

SMILES	E coli WT exp	PostGolgi yeast	Ecoli tolC	PostGolgi ctrl
C=CCn1cnc2scc(-c3ccc(C)cc3)c2c1=O	-5	16	.	5
CCNC(=O)N1CCNC(=O)C1CC(=O)OC (stereo unspecified)	-6	1	-6	31*
Cn1c(SCC(=O)Nc2nc3c(s2)CCCC3)nnc1-c1ccccc1	0	-6	-1	9
O=C(Cn1cnc2c(nnn2-c2ccc(F)cc2)c1=O)N1CCCC1	-5	5	-1	-3
O=C(c1ccccc1C(=O)N1CCN(c2ccccc2F)CC1)N1CCN(c2ccccc2F)CC1	3	9	16	13
CN(C)CC(=O)Nc1cc(C(F)(F)F)ccc1Cl	-5	38*	-13	8
CCCCOC(=O)CSC1=C(C#N)C(c2ccc3c(c2)OCO3)CC(=O)N1 (stereo unspecified)	-8	.	9	47*
Cc1ccnc(NC2(C(F)(F)F)N=C(c3ccccc3)NC2=O)c1 (stereo unspecified)	-5	5	.	6
CCC(=O)N1CCN(c2ccc(NC(=O)c3cc4ccccc4o3)cc2Cl)CC1	-10	6	31	38*
Cc1nn(Cc2ccc(C(=O)Nc3nc4c(C)cccc4s3)o2)c(C)c1Br	-10	32*	.	35*
Cc1cc(C)n(C(=O)CCCCCCCCC(=O)n2nc(C)cc2C)n1	2	-10	.	6
COc1ccc(Cn2cnc3c([N+](=O)[O-])c(C)c(C)cc32)cc1	-2	-1	.	12
O=C1OC(c2ccccc2)=N/C1=C\N1CCCCC1	2	3	.	13
CCCCOc1ccc(S(=O)(=O)n2c(C)nc3ccccc32)cc1	5	2	94*	-10
Cc1[nH]c(=O)[nH]c(=O)c1S(=O)(=O)NCC12CC3CC(CC(C3)C1)C2	4	-2	-4	43*
COc1ccc(NC2SC(=O)N(CC(=O)O)C2=O)cc1 (stereo unspecified)	-4	9	-17	37*
CCOC(=O)c1sc(C)c2c1NC(c1ccc(Cl)cc1)NC2=O (stereo unspecified)	3	-3	.	-10
O=C(CSc1ccccc1Cl)N1CCC(c2nc3ccccc3s2)CC1	-47	13	.	64*
CCOc1ccc(C(O)C(CN2CCOCC2)c2ccccc2)cc1 (stereo unspecified)	-1	13	.	37*
CCC(C(=O)N1CCc2ccccc2C1)n1nc(C)n2c(cc3occc32)c1=O (stereo unspecified)	-4	-4	0	30*
COc1ccc(-c2n[nH]c(C)c2-c2cnn(-c3ccccc3)c2)c(O)c1	.	.	14	.
CCOC(=O)C(CC)n1nc(C)n2c(cc3occc32)c1=O (stereo unspecified)	11	-2	.	7
COc1cc(S(=O)(=O)N2CCC(O)(c3cccc(C(F)(F)F)c3)CC2)ccc1-n1cnnn1	-10	-10	100*	3
Cc1csc(SCC(=O)Nc2sc3c(c2C#N)CCC3)n1	-10	29	.	32*
Clc1ccc(-c2nc3cnccn3c2Nc2ccc3c(c2)OCO3)cc1	6	-3	.	38*
SMILES	E coli WT exp	PostGolgi yeast	Ecoli tolC	PostGolgi ctrl
O=C(c1ccc(F)cc1)C(CN1CCOCC1)c1ccccc1 (stereo unspecified)	28	15	22	55*
Cc1ccc(C2N(c3ccc(Cl)c(Cl)c3)C(=O)C3CCCN32)o1 (stereo unspecified)	21	40*	2	1
Cc1cc(C(=O)CSc2nc3ccccc3[nH]2)c(C)n1C	-5	11	0	7
O=C(NCc1ccc(Cl)cc1)c1ccccc1Oc1ccccc1	0	-8	.	33*
CC(C)(C)C1CCc2c(sc(NC(=O)C3CCCO3)c2C(N)=O)C1 (stereo unspecified)	8	4	.	60*
Cc1nc(NC(C)c2ccccc2)c2oc3ccccc3c2n1 (stereo unspecified)	5	9	16	74*
C=CCNC(=O)c1cccc(C(F)(F)F)c1	2	3	.	30
N=c1c2c(-c3ccccc3)c(-c3ccccc3)n(Cc3ccccc3)c2ncn1CCCn1ccnc1	28	95*	23	77*
O=C(Nc1ccc(N2CCOCC2)cc1)C1CCCN(S(=O)(=O)c2cccc(C(F)(F)F)c2)C1 (stereo unspecified)	-2	-1	-7	2
